Assay results collected from several papers.
Each line is one published result; the experiments were not run side by side.
ADRA1B: Alpha-1B adrenergic receptor (ADRA1B, Homo sapiens, UniProt P35368)
CASP1: Caspase-1 (CASP1, Homo sapiens, UniProt P29466)
PPARA: Peroxisome proliferator-activated receptor alpha (PPARA, Homo sapiens, UniProt Q07869)

Compound | target | assay | setting | Ki
O=S(=O)(Nc1ccc[nH]c1=S)c1cccs1 | Insulin-degrading enzyme (IDE, Homo sapiens, UniProt P14735) | enzyme activity, inhibitor, fluorescence | – | 77000 nM
CC(=O)N[C@@H](CCCNC(=N)N)C(=O)NCC(=O)NCC(=O)N1CCC[C@H]1B(O)O | Prolyl endopeptidase (PREP, Homo sapiens, UniProt P48147) | enzyme activity, inhibitor, fluorescence | – | 1.6 nM
O=C1c2ccccc2CCN1CCCCN1CCN(c2cccc(Cl)c2Cl)CC1 | ADRA1B | ligand displacement, radioligand | – | 649 nM
O=c1c(O)c(-c2ccc(O)c(O)c2)oc2cc(O)cc(O)c12 | CASP1 | enzyme activity, inhibitor, fluorescence | – | > 300000 nM
CSC[C@H]1CN(Cc2c[nH]c3c(N)ncnc23)C[C@@H]1O | 5'-methylthioadenosine/S-adenosylhomocysteine nucleosidase (Staphylococcus aureus, UniProt Q5HFG2) | enzyme activity, inhibitor | – | 7.8 nM
COc1ccc2c(c1)C(=O)N(CCN1CCN(c3ccccc3OC)CC1)C2 | ADRA1B | ligand displacement, radioligand | – | 38.7 nM
O=C(O)c1c(Sc2ccccc2)c2cc(Cl)ccc2n1Cc1ccc(Cl)cc1 | PPARA | ligand displacement, TR-FRET | – | 19700 nM
CCCC[C@H](NC(=O)[C@H](C)c1c(C)[nH]c2ccc(O)cc12)c1ncc(-c2cc3ccccc3nc2OC)[nH]1 | Histone deacetylase 3 (HDAC3, Homo sapiens, UniProt O15379) | enzyme activity, inhibitor | – | 60 nM
O=C1c2ccccc2CCN1CCCCN1CCN(c2ccccn2)CC1 | ADRA1B | ligand displacement, radioligand | – | 1380 nM
Cc1cccc(C(=O)NCN2CCN(c3ccccc3C#N)CC2)c1 | D(2) dopamine receptor (Drd2, Rattus norvegicus, UniProt P61169) | ligand displacement, radioligand | cell membranes | 1380 nM
CC1(COc2ccc(CC3SC(=O)NC3=O)cc2)CCCCC1 (stereo not shown) | PPARA | ligand displacement, TR-FRET | – | 141000 nM
O=c1cc(-c2ccc(O)c(O)c2)oc2cc(O)cc(O)c12 | CASP1 | enzyme activity, inhibitor, fluorescence | – | 119000 nM
CC(=O)N[C@@H](CC(C)C)C(=O)N[C@@H](CC(C)C)C(=O)N[C@@H](CCCN=C(N)N)C(=O)N[C@H](C(=O)N[C@@H](CCCCN)C(=O)N[C@@H](CCCN=C(N)N)C(N)=O)C(C)C | Neuroendocrine convertase 2 (Homo sapiens, UniProt P16519) | enzyme activity, inhibitor | – | 1600 nM
